Results reported in ChEMBL document CHEMBL5338714, “Design, synthesis and biological evaluation of biphenyl-benzamides as potent FtsZ inhibitors” (Eur J Med Chem, 2022).
Converted amounts (≈) assume the structure as drawn. The source made the active and inactive calls. The rule behind the calls is not given here.

How the values were obtained:
[1] = test system: Bacillus subtilis; assay: Antibacterial activity against Bacillus subtilis MG27 assessed as bacterial growth inhibition incubated for 18 hrs by CLSI based broth microdilution method; type: functional
In short: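 CLSI broth microdilution. Log-phase bacteria in Mueller Hinton broth added to 2-fold serial dilutions spanning 128 to 0.25 or 2 to 0.004 µg/mL. Incubated aerobically for 18 h at 37 °C, then OD600 read. MIC is the lowest concentration giving ≥90% growth inhibition; three independent assays.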

[2] = test system: Staphylococcus aureus; assay: Antibacterial activity against ampicillin-resistant Staphylococcus aureus 669 assessed as bacterial growth inhibition incubated for 18 hrs by CLSI based broth microdilution method; type: functional
In short: (§1)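 Broth microdilution to CLSI guidelines. Log-phase bacteria grown in Mueller Hinton broth, diluted, then exposed to 2-fold serial dilutions of compound (128 to 0.25 µg/mL or 2 to 0.004 µg/mL). Incubated aerobically 18 h at 37 °C. Growth read as OD600. MIC = lowest concentration giving ≥90% growth inhibition. Three independent assays.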

[3] = test system: Staphylococcus aureus; assay: Antibacterial activity against ampicillin/kanamycin-resistant Staphylococcus aureus 6917 assessed as bacterial growth inhibition incubated for 18 hrs by CLSI based broth microdilution method; type: functional; in short: as §1
[4] = test system: Pseudomonas aeruginosa; assay: Antibacterial activity against Pseudomonas aeruginosa 15690 assessed as bacterial growth inhibition incubated for 18 hrs by CLSI based broth microdilution method; type: functional; in short: as §1
[5] = Cytotoxicity against African green monkey Vero cells assessed as reduction in cell viability incubated for 72 hrs by alamar blue staining based assay; type: toxicity; settings: chlorocebus sabaeus
In short: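 Vero cells seeded at about 2 × 10^3 per well, 37 °C, 5% CO2. Compound added after 24 h and incubated 72 h. AlamarBlue (1:10 v/v) then added for 3 h in the dark, read at Ex/Em 560/590 nm. CC50 is the lowest concentration causing 50% loss of viability.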

[6] = test system: Bacillus subtilis; assay: Bactericidal activity against Bacillus subtilis ATCC9372 incubated for 24 hrs by broth microdilution method; type: functional
In short: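 MBC from the broth microdilution plates (MHB, 2-fold dilutions). After 24 h, 5 µL aliquots from clear wells were plated on LB agar and incubated aerobically 24 h at 37 °C, then colonies counted. MBC = lowest concentration with no colonies.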

[7] = test system: Staphylococcus aureus; assay: Antibacterial activity against Staphylococcus aureus ATCC25923 assessed as bacterial growth inhibition at 1 to 8 times MIC measured after 12 hrs by time kill curve assay relative to control; type: functional
In short: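 Time-kill: log-phase cultures diluted to about 10^6 CFU/mL in MHB with compound at 1×, 2×, 4× or 8× MIC (vancomycin at 2× MIC), shaken at 37 °C. Samples taken at 3, 6, 12 and 24 h, serially diluted and plated on LB agar. Colonies counted after 24 h at 37 °C; detection limit 10^3 CFU/mL.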

[8] = test system: Staphylococcus aureus; assay: Induction of resistance in Staphylococcus aureus ATCC29213 assessed as fold increase in MIC at 0.5 times MIC after 18 passages incubated for 24 hrs by resistance development assay; type: functional
In short: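 Serial passage of S. aureus ATCC29213. Initial MIC was found by broth microdilution. Bacteria from the 0.5 × MIC tubes (duplicate) were diluted to about 5 × 10^5 CFU/mL and re-exposed to compound for 24 h at 35 °C, then fold increase in MIC was determined. Repeated for 18 passages, with norfloxacin as comparator.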

[9] = Metabolic stability in rat liver microsomes assessed as compound remaining preincubated for 5 mins followed by NADPH addition measured immediately by LC/MS analysis; type: ADME, Microsome; settings: read-out: Stability
[10] = Metabolic stability in human liver microsomes assessed as compound remaining preincubated for 5 mins followed by NADPH addition measured after 5 mins by LC/MS analysis; type: ADME, Microsome; settings: time 10 min, read-out: Stability
In short: (§2)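 Liver microsomes (final protein 0.75 mg/mL) with compound in 100 mM phosphate buffer pH 7.4, preincubated 5 min at 37 °C. Reaction started with NADPH regeneration system, stopped at 5, 15, 30 and 45 min with acetonitrile containing internal standard. Percent remaining measured by LC/MS, with ketanserin as reference; variation given as RSD of area ratio.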

[11] = Metabolic stability in human liver microsomes assessed as compound remaining preincubated for 5 mins followed by NADPH addition measured after 45 mins by LC/MS analysis; type: ADME, Microsome; settings: time 50 min, read-out: Stability; in short: as §2
[12] = Metabolic stability in rat liver microsomes assessed as compound remaining preincubated for 5 mins followed by NADPH addition measured after 45 mins by LC/MS analysis; type: ADME, Microsome; settings: time 50 min, read-out: Stability; in short: as §2
[13] = Metabolic stability in mouse liver microsomes assessed as compound remaining preincubated for 5 mins followed by NADPH addition measured immediately by LC/MS analysis; type: ADME, Microsome; settings: read-out: Stability
[14] = Metabolic stability in human liver microsomes assessed as half life preincubated for 5 mins followed by NADPH addition measured upto 45 mins by LC/MS analysis; type: ADME, Microsome; settings: time < 50 min
In short: (§3)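 Liver microsomes at 0.75 mg/mL final protein, with test article and NADPH regeneration system (6 mM) in 100 mM phosphate buffer, pH 7.4. Preincubated 5 min at 37 °C, then started with NADPH. Quenched with acetonitrile containing internal standard at 5, 15, 30 and 45 min, centrifuged, and percent remaining measured by LC/MS. Ketanserin served as reference.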

[15] = Metabolic stability in mouse liver microsomes assessed as half life preincubated for 5 mins followed by NADPH addition measured upto 45 mins by LC/MS analysis; type: ADME, Microsome; settings: time < 50 min; in short: as §3
[16] = Metabolic stability in human liver microsomes assessed as intrinsic clearance preincubated for 5 mins followed by NADPH addition measured upto 45 mins by LC/MS analysis; type: ADME, Microsome; settings: time < 50 min, read-out: CLH; in short: as §3
[17] = Tmax in ICR mouse at 1 mg/kg, iv measured for 0.08 to 24 hrs by LC-MS/MS analysis; type: ADME, organism-based; settings: in vivo, time 0.08-24 hrs
In short: (§4)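 Male ICR mice, single intravenous dose formulated in 5% DMSO, 4% ethanol, 5% Cremophor EL, 86% water. Blood sampled at 5, 15, 30 min, 1, 2, 4, 8 and 24 h; plasma stored at -20 °C. Compound quantified by LC-MS/MS, with parameters from non-compartmental analysis.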

[18] = Cmax in ICR mouse at 1 mg/kg, iv measured for 0.08 to 24 hrs by LC-MS/MS analysis; type: ADME, organism-based; parameters: time upper 24 hrs, dose 1 mg/kg, time lower 0.08 hrs, route iv; settings: in vivo; in short: as §4
[19] = AUC (0 to infinity) in ICR mouse at 1 mg/kg, iv measured for 0.08 to 24 hrs by LC-MS/MS analysis; type: ADME, organism-based; parameters: dose 1 mg/kg, time upper 24 hrs, time lower 0.08 hrs, route iv; settings: in vivo; in short: as §4
[20] = Cmax in ICR mouse at 5 mg/kg, po measured for 0.25 to 24 hrs by LC-MS/MS analysis; type: ADME, organism-based; parameters: time upper 24 hrs, dose 5 mg/kg, time lower 0.25 hrs, route po; settings: in vivo
In short: (§5)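 Male ICR mice dosed orally with a solution of 5% DMSO, 4% ethanol, 5% Cremophor EL and 86% water. Blood collected at 15, 30 min, 1, 2, 4, 6, 8 and 24 h; plasma stored at -20 °C. Plasma levels measured by LC-MS/MS; parameters by non-compartmental analysis, with bioavailability relative to the 1 mg/kg iv dose.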

[21] = AUC (0 to t) in ICR mouse at 5 mg/kg, po measured for 0.25 to 24 hrs by LC-MS/MS analysis; type: ADME, organism-based; parameters: time lower 0.25 hrs, dose 5 mg/kg, time upper 24 hrs, route po; settings: in vivo; in short: as §5
[22] = test system: Staphylococcus aureus; assay: Antibacterial activity against Staphylococcus aureus ATCC25923 infected in ICR mouse assessed as reduction in bacterial burden in plasma at 25 mg/kg, ip by colony forming unit assay; type: functional, organism-based

Compound Cc1cc(Cl)ccc1-c1cccc(COc2ccc(F)c(C(N)=O)c2F)c1 has an MIC [1] of 0.031 µg/mL (≈ 0.0799 µM), an MIC [2] of 0.06 µg/mL (≈ 0.155 µM) and an MIC [3] of 0.125 µg/mL (≈ 0.322 µM). For the same compound, the MIC [4] was over 128 µg/mL, the CC50 at 72 h [5] was over 20 µg/mL and the MBC [6] was 0.063 µg/mL (≈ 0.162 µM). The “inhibition (INH)” value [7] was 100%, the “fold change (FC)” value [8] was 4 and the remaining at 0 min [9] was 100%. For the same compound, the remaining at 5 min [10] was 97.1%, the remaining at 0.75 h [11] was 75% and the remaining at 0.75 h [12] was 10%. For the same compound, the remaining at 0 min [13] was 100%, the half-life [14] was 112 min and the half-life [15] was 5.09 min. For the same compound, the CLint scaled [16] was 15.5 mL/min/kg, the Tmax [17] was 4.98 min and the Cmax [18] was 480 ng/mL. It also gave an AUC(0-inf) [19] of 179 ng·h/mL, a Cmax [20] of 429 ng/mL and an AUC(0-t) [21] of 544 ng·h/mL. For the same compound, the Activity [22] was “Active”.
